For assay [1], the target named is T1, recombinant LSD1 (Homo sapiens, UniProt O60341). The assay can be described thus: LSD1 enzymatic assay. Type of assay: biochemical.
Assay [2] deals with glioma stem cells (GSCs). The following applies: cited from earlier work.
Assay [3] addresses T1, recombinant LSD1. The assay can be described thus: Reversibility analysis. To be noted: 80-fold dilution. Type of assay: biochemical. An outline of the steps: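 Recombinant LSD1 (2.5 μg) was preincubated for 1 h with the test compound (312.5 μmol/L), a reference inhibitor (600 μmol/L) or DMSO. Aliquots were then diluted 80-fold into HRP-coupled assay solution containing substrate and coupling reagents, and residual demethylase activity was measured.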

The text below walks through data of PMC6663923 (Acta Pharmaceutica Sinica. B, 2019).

Like-named read-outs stand apart in the source and are kept apart here.

One may read the IC50 as the concentration needed to halve the response being measured. As to `C#CCSc1nc(Sc2nnnn2-c2ccccc2)c2nnn(Cc3ccc(OC)cc3)c2n1` [Compound 15y], the 50% inhibitory concentration (IC50) in assay [1] (LSD1 IC50, recombinant LSD1) is 140 nM. As for `CCCSc1nc(Sc2nc3ccccc3s2)c2nnn(CCOCCO)c2n1` [Compound 8l], in assay [1] (recombinant LSD1), the “LSD1 inhibitory effect (in words)” value was “moderate inhibitory effect”. Take `OCCNc1cc(Sc2nnnn2-c2ccccc2)nc(SCc2ccccc2)n1` [Compound 22b, 2-((2-(Benzylthio)-6-((1-phenyl-1H-tetrazol-5-yl)thio)pyrimidin-4-yl)amino)ethan-1-ol]: the IC50 in assay [1] (LSD1 IC50, recombinant LSD1) was above 10000 nM. As for `NC1CC1c1cccc(OCC[C@H](NC(=O)c2ccccc2)C(=O)NCc2ccccc2)c1` (stereo partly drawn) [NCL-1], the “cell viability of GSCs (in words)” value in assay [2] is “significantly reduced the cell viability”. For the compound `C#CCSc1nc(Sc2nnnn2-c2ccccc2)c2nnn(Cc3ccc(C(C)C)cc3)c2n1` [Compound 15x], the IC50 in assay [1] (read-out: LSD1 IC50, recombinant LSD1) turned out to be 55 nM. Consider `O=C(O)c1ccc(CN2CCC(CN[C@@H]3C[C@H]3c3ccccc3)CC2)cc1` [GSK2879552], for which the “reversibility of LSD1 inhibition (in words)” value in assay [3] was “failed to recover the activity of LSD1”.
